Measured values reported in ChEMBL document CHEMBL1165965, “Synthesis and structure-activity relationships of 1,2,3,4-tetrahydropyrido[2,3-b]pyrazines as potent and selective inhibitors of the anaplastic lymphoma kinase” (Bioorg Med Chem, 2010).

Tests used:
[1] = molecular target: T1, Receptor-interacting serine/threonine-protein kinase 1 (Homo sapiens) (UniProt Q13546); test: Inhibition of RIPK1 at 1 uM
T1 sequence (whole entry): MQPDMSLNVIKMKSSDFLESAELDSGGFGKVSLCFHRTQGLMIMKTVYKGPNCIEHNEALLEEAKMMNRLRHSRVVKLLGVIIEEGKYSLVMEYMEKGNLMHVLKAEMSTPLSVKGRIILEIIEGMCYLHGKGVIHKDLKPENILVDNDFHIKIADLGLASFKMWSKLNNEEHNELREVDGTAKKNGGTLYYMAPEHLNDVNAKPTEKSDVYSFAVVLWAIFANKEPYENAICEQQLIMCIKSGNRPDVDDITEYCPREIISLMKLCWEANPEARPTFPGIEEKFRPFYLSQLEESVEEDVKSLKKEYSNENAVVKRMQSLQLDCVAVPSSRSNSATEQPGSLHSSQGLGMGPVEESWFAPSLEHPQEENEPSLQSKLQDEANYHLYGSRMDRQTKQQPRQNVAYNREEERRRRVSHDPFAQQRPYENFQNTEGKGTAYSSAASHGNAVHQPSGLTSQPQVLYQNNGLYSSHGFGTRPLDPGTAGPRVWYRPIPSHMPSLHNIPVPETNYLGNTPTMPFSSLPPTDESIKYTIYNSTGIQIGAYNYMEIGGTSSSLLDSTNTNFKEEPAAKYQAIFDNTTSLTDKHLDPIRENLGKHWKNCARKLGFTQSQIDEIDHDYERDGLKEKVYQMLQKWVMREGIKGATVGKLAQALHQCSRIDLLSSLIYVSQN

[2] = molecular target: Ribosomal protein S6 kinase alpha-4 (Homo sapiens) (UniProt O75676); test: Inhibition of RPS6KA4 N-terminal domain1 at 1 uM
[3] = system: Tyrosine-protein kinase ABL1 (Homo sapiens), P00519 [F317L]; test: Inhibition of ABL1 F317L mutant at 1 uM
[4] = molecular target: Homeodomain-interacting protein kinase 1 (Homo sapiens) (UniProt Q86Z02); test: Inhibition of HIPK1 at 1 uM
Method in brief: (§1)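 Single-concentration screen on the Ambit KINOMEscan platform, run against a panel of 250–400 kinases. Per-kinase inhibition was also summarized as S(90), the fraction of kinases inhibited by more than 90%.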

[5] = molecular target: T2, Tyrosine-protein kinase Tec (Homo sapiens) (UniProt P42680); test: Inhibition of TEC at 1 uM
T2 sequence (whole entry): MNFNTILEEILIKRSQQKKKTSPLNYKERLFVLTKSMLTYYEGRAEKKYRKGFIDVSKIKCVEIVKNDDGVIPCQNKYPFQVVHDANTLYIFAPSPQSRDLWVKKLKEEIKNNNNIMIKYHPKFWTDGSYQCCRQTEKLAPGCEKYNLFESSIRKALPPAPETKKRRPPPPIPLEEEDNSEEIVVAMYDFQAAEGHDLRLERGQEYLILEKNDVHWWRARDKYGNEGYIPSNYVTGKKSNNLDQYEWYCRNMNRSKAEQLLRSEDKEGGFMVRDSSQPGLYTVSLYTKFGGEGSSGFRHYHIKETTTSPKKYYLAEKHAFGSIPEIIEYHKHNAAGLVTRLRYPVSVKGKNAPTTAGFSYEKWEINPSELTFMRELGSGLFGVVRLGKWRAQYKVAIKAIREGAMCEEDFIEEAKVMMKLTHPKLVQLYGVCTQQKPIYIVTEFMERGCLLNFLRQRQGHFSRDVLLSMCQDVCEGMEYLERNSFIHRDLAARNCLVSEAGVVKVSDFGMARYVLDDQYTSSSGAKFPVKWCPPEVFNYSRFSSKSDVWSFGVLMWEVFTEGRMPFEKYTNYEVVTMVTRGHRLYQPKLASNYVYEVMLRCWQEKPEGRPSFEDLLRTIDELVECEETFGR

[6] = molecular target: Cyclin-dependent kinase 3 (Homo sapiens) (UniProt Q00526); test: Inhibition of CDK3 at 1 uM
[7] = molecular target: T3, Serine/threonine-protein kinase MAK (Homo sapiens) (UniProt P20794); test: Inhibition of MAK at 1 uM
T3 sequence (whole entry): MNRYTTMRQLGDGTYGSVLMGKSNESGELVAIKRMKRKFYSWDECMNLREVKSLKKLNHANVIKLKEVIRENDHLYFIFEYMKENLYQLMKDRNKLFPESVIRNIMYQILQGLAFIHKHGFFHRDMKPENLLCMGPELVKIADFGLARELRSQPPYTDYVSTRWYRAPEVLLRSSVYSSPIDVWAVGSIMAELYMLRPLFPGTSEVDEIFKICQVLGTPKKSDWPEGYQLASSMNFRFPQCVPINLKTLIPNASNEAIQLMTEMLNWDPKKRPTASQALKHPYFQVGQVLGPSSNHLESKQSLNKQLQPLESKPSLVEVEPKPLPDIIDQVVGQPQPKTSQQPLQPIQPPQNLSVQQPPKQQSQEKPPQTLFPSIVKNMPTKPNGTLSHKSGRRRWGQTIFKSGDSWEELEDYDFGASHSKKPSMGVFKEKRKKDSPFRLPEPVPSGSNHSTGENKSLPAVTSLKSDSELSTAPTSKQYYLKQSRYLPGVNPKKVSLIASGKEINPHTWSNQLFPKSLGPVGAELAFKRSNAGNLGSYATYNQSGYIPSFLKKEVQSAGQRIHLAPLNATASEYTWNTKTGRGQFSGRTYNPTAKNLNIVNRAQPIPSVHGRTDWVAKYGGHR

[8] = molecular target: Glycogen synthase kinase-3 beta (Homo sapiens) (UniProt P49841); test: Inhibition of GSK3B at 1 uM; method in brief: as §1
[9] = system: Phosphatidylinositol 4,5-bisphosphate 3-kinase catalytic subunit alpha isoform (Homo sapiens), P42336 [Q546K]; test: Inhibition of PIK3CA Q546K mutant at 1 uM
[10] = molecular target: Ribosomal protein S6 kinase alpha-5 (Homo sapiens) (UniProt O75582); test: Inhibition of RPS6KA5 C-terminal domain2 at 1 uM
[11] = molecular target: Mitogen-activated protein kinase kinase kinase 10 (Homo sapiens) (UniProt Q02779); test: Inhibition of MLK2 at 1 uM
Method in brief: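 Kinase-panel screen using KINOMEscan technology, with 250–400 kinases per panel. Each compound was tested at a single concentration, and inhibition of each kinase was recorded. Selectivity was summarised as S(90), the fraction of kinases inhibited by more than 90%.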

[12] = molecular target: Activin receptor type-2B (Homo sapiens) (UniProt Q13705); test: Inhibition of ACVR2B at 1 uM
Method in brief: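 Ambit KINOMEscan screen at a single concentration across a 250–400 kinase panel, recorded as percent inhibition. Selectivity was expressed as S(90), the fraction of kinases inhibited >90%.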

Sequence of Ribosomal protein S6 kinase alpha-4 (Homo sapiens) (O75676 whole entry, looked up, the tested form may be a part): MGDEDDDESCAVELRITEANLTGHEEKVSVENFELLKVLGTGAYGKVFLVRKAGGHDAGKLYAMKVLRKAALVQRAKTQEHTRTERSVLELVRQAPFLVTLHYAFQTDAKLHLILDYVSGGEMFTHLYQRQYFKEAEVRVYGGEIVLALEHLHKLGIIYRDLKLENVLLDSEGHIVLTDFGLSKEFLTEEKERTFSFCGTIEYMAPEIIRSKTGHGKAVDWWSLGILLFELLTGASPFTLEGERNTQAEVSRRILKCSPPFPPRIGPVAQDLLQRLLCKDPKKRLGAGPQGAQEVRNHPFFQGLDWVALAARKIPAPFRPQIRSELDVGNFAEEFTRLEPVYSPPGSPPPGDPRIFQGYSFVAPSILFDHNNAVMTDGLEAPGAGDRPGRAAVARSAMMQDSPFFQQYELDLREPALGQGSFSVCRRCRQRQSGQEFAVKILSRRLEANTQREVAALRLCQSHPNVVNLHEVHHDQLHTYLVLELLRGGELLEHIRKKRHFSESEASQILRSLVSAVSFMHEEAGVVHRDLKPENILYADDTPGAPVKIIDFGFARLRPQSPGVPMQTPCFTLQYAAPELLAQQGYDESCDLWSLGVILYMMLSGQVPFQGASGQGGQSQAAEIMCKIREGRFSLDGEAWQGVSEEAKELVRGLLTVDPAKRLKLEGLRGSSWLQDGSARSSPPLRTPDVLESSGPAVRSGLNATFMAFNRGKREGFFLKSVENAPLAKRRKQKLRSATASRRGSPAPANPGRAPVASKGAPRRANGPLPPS
Sequence of Homeodomain-interacting protein kinase 1 (Homo sapiens) (Q86Z02 whole entry, looked up): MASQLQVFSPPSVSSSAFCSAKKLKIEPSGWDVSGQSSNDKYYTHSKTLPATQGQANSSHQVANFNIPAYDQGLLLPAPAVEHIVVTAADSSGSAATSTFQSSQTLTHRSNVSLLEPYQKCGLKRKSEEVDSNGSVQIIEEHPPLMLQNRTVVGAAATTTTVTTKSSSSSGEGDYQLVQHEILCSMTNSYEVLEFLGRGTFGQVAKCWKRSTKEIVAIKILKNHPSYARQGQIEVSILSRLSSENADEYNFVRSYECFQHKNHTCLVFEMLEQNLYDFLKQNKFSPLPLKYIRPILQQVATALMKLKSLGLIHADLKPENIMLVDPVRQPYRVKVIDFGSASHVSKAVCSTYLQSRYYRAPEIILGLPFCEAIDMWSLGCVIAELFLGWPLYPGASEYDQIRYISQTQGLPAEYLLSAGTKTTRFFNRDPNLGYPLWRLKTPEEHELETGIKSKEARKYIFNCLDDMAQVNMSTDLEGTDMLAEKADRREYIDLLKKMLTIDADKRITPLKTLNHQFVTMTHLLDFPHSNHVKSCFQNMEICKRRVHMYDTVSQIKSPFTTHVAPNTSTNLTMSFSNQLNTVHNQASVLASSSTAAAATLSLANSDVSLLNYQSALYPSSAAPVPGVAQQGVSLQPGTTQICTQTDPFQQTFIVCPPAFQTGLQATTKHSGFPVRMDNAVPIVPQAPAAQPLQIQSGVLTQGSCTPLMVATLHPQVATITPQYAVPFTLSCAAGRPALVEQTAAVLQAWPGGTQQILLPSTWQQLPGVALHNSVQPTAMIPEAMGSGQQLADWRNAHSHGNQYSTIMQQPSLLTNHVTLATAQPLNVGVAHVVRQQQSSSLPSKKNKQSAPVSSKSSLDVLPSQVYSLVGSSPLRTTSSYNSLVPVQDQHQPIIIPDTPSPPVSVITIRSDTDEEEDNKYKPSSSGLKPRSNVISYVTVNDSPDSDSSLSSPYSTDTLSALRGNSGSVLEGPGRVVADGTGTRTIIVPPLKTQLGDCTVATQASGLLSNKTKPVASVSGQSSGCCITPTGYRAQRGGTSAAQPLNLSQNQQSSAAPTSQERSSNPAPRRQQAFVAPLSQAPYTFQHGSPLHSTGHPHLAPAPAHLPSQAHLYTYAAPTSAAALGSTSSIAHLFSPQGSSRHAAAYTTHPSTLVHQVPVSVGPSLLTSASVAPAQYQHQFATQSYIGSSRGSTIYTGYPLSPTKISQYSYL
Sequence of Activin receptor type-2B (Homo sapiens) (Q13705 whole entry): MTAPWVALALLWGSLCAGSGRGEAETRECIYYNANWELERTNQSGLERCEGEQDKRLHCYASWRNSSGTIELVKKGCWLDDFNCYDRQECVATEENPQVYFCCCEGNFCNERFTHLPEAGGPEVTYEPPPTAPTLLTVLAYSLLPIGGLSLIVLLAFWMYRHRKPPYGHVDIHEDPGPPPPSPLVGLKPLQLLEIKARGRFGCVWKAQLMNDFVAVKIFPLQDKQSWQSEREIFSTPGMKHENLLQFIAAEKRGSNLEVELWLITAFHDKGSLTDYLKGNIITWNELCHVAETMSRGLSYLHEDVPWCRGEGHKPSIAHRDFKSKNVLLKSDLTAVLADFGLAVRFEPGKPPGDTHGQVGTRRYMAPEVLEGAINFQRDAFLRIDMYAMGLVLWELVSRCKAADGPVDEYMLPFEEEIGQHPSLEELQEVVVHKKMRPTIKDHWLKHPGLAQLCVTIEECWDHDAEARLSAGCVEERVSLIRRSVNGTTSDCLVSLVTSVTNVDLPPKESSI
Sequence of Ribosomal protein S6 kinase alpha-5 (Homo sapiens) (O75582 whole entry, looked up, the tested form may be a part): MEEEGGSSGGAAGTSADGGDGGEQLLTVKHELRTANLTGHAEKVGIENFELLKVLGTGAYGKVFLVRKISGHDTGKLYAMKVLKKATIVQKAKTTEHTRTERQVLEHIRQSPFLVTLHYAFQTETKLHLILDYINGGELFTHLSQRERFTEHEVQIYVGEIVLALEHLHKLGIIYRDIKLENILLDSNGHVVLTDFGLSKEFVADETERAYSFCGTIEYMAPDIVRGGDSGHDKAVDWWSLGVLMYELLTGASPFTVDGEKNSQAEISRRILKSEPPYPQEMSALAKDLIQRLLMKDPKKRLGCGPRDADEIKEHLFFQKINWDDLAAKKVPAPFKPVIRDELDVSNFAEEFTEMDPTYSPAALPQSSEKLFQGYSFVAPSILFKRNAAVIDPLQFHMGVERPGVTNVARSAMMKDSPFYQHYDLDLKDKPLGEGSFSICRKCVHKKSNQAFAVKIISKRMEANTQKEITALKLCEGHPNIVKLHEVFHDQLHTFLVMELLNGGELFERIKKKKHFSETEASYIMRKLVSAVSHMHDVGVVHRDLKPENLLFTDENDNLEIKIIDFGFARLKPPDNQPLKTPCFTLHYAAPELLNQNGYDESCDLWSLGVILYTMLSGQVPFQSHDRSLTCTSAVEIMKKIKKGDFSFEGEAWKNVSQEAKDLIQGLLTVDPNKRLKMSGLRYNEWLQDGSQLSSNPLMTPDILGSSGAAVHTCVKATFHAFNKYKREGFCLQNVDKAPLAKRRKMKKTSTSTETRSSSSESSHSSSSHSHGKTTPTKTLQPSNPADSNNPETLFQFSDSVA
Sequence of Tyrosine-protein kinase ABL1 (Homo sapiens), P00519 [F317L] (P00519 whole entry F317L): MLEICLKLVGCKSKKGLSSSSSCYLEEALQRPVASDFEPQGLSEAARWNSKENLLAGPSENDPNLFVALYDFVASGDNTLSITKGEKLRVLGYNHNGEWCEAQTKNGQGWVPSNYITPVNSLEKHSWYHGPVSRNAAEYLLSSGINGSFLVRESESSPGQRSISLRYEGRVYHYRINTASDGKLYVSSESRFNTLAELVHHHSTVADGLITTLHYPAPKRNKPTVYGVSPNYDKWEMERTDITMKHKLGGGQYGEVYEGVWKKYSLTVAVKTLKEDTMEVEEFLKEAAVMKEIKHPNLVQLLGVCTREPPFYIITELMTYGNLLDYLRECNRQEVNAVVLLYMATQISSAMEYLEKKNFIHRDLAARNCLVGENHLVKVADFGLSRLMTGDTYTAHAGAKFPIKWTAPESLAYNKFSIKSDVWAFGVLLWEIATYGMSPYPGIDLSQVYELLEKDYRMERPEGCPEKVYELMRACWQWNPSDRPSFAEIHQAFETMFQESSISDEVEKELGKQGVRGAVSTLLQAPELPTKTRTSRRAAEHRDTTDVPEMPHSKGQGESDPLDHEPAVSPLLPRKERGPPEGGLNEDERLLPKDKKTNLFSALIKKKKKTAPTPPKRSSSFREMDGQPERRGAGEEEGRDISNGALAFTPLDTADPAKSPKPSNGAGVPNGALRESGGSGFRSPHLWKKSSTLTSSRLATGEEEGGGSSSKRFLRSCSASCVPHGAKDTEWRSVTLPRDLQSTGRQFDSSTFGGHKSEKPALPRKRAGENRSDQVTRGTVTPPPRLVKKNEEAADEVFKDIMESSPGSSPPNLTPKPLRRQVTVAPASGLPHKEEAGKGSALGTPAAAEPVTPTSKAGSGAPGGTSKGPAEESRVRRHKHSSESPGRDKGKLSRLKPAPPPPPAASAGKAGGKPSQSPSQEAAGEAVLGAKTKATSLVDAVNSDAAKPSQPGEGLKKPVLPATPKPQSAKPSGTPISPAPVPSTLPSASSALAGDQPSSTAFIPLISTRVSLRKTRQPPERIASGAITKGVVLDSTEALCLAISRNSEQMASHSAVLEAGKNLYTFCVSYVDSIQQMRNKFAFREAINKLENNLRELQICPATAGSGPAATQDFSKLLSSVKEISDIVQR
Sequence of Cyclin-dependent kinase 3 (Homo sapiens) (Q00526 whole entry, looked up): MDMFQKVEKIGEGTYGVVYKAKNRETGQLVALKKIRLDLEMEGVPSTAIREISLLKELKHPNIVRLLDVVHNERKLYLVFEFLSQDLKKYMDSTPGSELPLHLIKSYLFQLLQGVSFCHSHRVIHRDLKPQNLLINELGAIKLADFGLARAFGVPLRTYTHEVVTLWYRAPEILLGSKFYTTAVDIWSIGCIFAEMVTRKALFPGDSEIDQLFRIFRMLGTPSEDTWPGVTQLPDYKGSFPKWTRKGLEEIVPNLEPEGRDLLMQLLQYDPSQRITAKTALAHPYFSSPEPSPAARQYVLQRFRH

CN1CCN(c2ccc(-c3cnc4c(c3)N(Cc3cc(F)ccc3F)CCN4)cn2)CC1 gave an inhibition [1] of under 50%, an inhibition [2] of under 50% and an inhibition [3] of under 50%. For the same compound, the inhibition [4] was 72.2%, the inhibition [5] was under 50% and the inhibition [6] was under 50%. The inhibition [7] was under 50%, the inhibition [8] was under 50% and the inhibition [9] was under 50%. It also gave an inhibition [10] of under 50%, an inhibition [11] of under 50% and an inhibition [12] of under 50%.

O=C(c1ccc(-c2cnc3c(c2)N(Cc2cc(Cl)ccc2C(F)(F)F)CCN3)cc1)N1CCC(N2CCCC2)CC1 showed an inhibition [1] of under 50%, an inhibition [2] of under 50% and an inhibition [4] of under 50%. It also gave an inhibition [8] of under 50%, an inhibition [10] of under 50% and an inhibition [11] of under 50%. For the same compound, the inhibition [12] was under 50%.

Work on O=C(c1ccc(-c2cnc3c(c2)N(Cc2cc(Cl)ccc2C(F)(F)F)CCN3)cc1)N1CCCCC1 yielded an inhibition [1] of under 50%, an inhibition [2] of under 50% and an inhibition [4] of under 50%. For the same compound, the inhibition [8] was under 50%, the inhibition [10] was under 50% and the inhibition [11] was under 50%. The inhibition [12] was under 50%.

With CN1CCN(c2ccc(-c3cnc4c(c3)N(Cc3c(F)ccc(F)c3Cl)CCN4)cn2)CC1 the inhibition [1] was under 50%, the inhibition [2] was under 50% and the inhibition [3] was 77%. For the same compound, the inhibition [4] was 70%, the inhibition [5] was under 50% and the inhibition [6] was under 50%. It also gave an inhibition [7] of under 50%, an inhibition [8] of under 50% and an inhibition [9] of under 50%. For the same compound, the inhibition [10] was under 50%, the inhibition [11] was under 50% and the inhibition [12] was under 50%.

In the case of COC1CCN(C(=O)c2ccc(-c3cnc4c(c3)N(Cc3cc(Cl)ccc3C(F)(F)F)CCN4)cc2)CC1, the inhibition [1] was under 50%, the inhibition [2] was under 50% and the inhibition [4] was under 50%. The inhibition [8] was under 50%, the inhibition [10] was under 50% and the inhibition [11] was under 50%. It also gave an inhibition [12] of under 50%.

In the case of O=C(O)c1ccc(-c2cnc3c(c2)N(Cc2cc(Cl)ccc2C(F)(F)F)CCN3)cc1, the inhibition [1] was under 50%, the inhibition [2] was under 50% and the inhibition [3] was under 50%. For the same compound, the inhibition [4] was under 50%, the inhibition [8] was under 50% and the inhibition [10] was under 50%. The inhibition [11] was under 50% and the inhibition [12] was under 50%.

Compound CC(=O)N1CCN(c2cc(-c3cnc4c(c3)N(Cc3cc(Cl)ccc3C(F)(F)F)CCN4)ccn2)CC1 has an inhibition [1] of under 50%, an inhibition [2] of under 50% and an inhibition [3] of under 50%. For the same compound, the inhibition [4] was under 50%, the inhibition [5] was under 50% and the inhibition [6] was under 50%. It also gave an inhibition [7] of under 50%, an inhibition [8] of under 50% and an inhibition [9] of under 50%. It also gave an inhibition [10] of under 50%, an inhibition [11] of under 50% and an inhibition [12] of under 50%.

FC(F)(F)c1ccc(Cl)cc1CN1CCNc2ncc(-c3ccnc(N4CCNCC4)c3)cc21 showed an inhibition [1] of under 50%, an inhibition [2] of under 50% and an inhibition [3] of under 50%. The inhibition [4] was under 50%, the inhibition [5] was under 50% and the inhibition [6] was under 50%. For the same compound, the inhibition [7] was under 50%, the inhibition [8] was under 50% and the inhibition [9] was under 50%. For the same compound, the inhibition [10] was under 50%, the inhibition [11] was under 50% and the inhibition [12] was under 50%.

Compound CN1CCN(c2ccc(-c3cnc4c(c3)N(Cc3cc(Cl)ccc3C(F)(F)F)CCN4)cn2)CC1 has an inhibition [1] of under 50%, an inhibition [2] of under 50% and an inhibition [3] of under 50%. The inhibition [4] was under 50%, the inhibition [5] was under 50% and the inhibition [6] was under 50%. For the same compound, the inhibition [7] was under 50%, the inhibition [8] was under 50% and the inhibition [9] was under 50%. It also gave an inhibition [10] of under 50%, an inhibition [11] of under 50% and an inhibition [12] of under 50%.

CN1CCN(c2ccc(-c3cnc4c(c3)N(Cc3cc(Cl)ccc3Cl)CCN4)cn2)CC1 was tested, and the inhibition [1] was under 50%, the inhibition [2] was under 50% and the inhibition [3] was under 50%. It also gave an inhibition [4] of under 50%, an inhibition [5] of under 50% and an inhibition [6] of under 50%. The inhibition [7] was under 50%, the inhibition [8] was under 50% and the inhibition [9] was under 50%. It also gave an inhibition [10] of under 50%, an inhibition [11] of under 50% and an inhibition [12] of under 50%.
